# Test results: ChEMBL document CHEMBL1136726, “Synthesis and characterization of iodine-123 labeled 2beta-carbomethoxy-3beta-(4'-((Z)-2-iodoethenyl)phenyl)nortropane. A ligand for in vivo imaging of serotonin transporters by single-photon-emission tomography” (J Med Chem, 2003)
# Key:
# [1] = tested on: Rattus norvegicus; experiment: Distribution of radioactivity in rat brain region cerebellum 60 min after intravenous administration of iodine labeled compound in presence of RTI-113 blocker in study 2; assay type: ADME, organism-based; details: in vivo, 1 h
# Outline: (§1)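 Male Sprague–Dawley rats (250–300 g), ketamine-anesthetized. Blocker (2 mg/kg) or none was given iv 15 min before tail-vein radioligand (10 µCi in 0.2 mL 10% EtOH/saline). Rats were killed at 60 min with im pentobarbital. Brain regions were dissected, weighed and gamma-counted. % dose/g was taken from decay-corrected, background-subtracted counts versus the injected dose.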
# [2] = tested on: Rattus norvegicus; experiment: Distribution of radioactivity in rat brain region cerebellum 60 min after intravenous administration of iodine labeled compound in presence of fluvoxamine blocker in study 1; assay type: ADME, organism-based; details: in vivo, 1 h; outline: as §1
# [3] = tested on: Rattus norvegicus; experiment: Distribution of radioactivity in rat brain region frontal cortex 60 min after intravenous administration of iodine labeled compound in absence of blocker in study 1; assay type: ADME, organism-based; details: in vivo, 1 h; outline: as §1
# [4] = tested on: Rattus norvegicus; experiment: Distribution of radioactivity in rat brain region frontal cortex 60 min after intravenous administration of iodine labeled compound in presence of RTI-113 blocker in study 1; assay type: ADME, organism-based; details: in vivo, 1 h; outline: as §1
# [5] = tested on: Rattus norvegicus; experiment: Distribution of radioactivity in rat brain striatum 30 min after intravenous administration of iodine labeled compound; assay type: ADME, organism-based; details: in vivo, 0.5 h
# Outline: (§2)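 Male Sprague–Dawley rats (225–300 g) under ketamine anaesthesia were given [123I]ZIENT (10 μCi) in 0.2 mL 10% EtOH/0.9% NaCl into the tail vein, with a saline flush. Hypothalamus, prefrontal cortex, striatum, pons and cerebellum were dissected and gamma-counted. % injected dose/g came from decay-corrected counts against the diluted injected dose, and region/cerebellum ratios were taken from these. Mean ± SE, n=4–5.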
# [6] = tested on: Rattus norvegicus; experiment: Distribution of radioactivity in rat heart 120 min after intravenous administration of iodine labeled compound; assay type: ADME, organism-based; details: in vivo, 2 h
# Outline: (§3)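 Tail-vein injection of [123I]ZIENT (10 μCi in 0.2 mL 10% EtOH/0.9% NaCl, then 0.4 mL saline flush) into ketamine-anaesthetised male Sprague–Dawley rats (225–300 g). Animals were killed by cardiac excision at set times. Organs were excised, rinsed, blotted, weighed and gamma-counted. % dose/g was calculated against diluted aliquots of injectate. Mean ± SE, n=4–5.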
# [7] = tested on: Rattus norvegicus; experiment: Distribution of radioactivity in rat kidney 30 min after intravenous administration of iodine labeled compound; assay type: ADME, organism-based; details: in vivo, 0.5 h; outline: as §3
# [8] = tested on: Rattus norvegicus; experiment: Distribution of radioactivity in rat kidney 5 min after intravenous administration of iodine labeled compound; assay type: ADME, organism-based; details: in vivo; outline: as §3
# [9] = tested on: Rattus norvegicus; experiment: Distribution of radioactivity in rat kidney 60 min after intravenous administration of iodine labeled compound; assay type: ADME, organism-based; details: in vivo, 1 h; outline: as §3
# [10] = tested on: Rattus norvegicus; experiment: Distribution of radioactivity in rat liver 120 min after intravenous administration of iodine labeled compound; assay type: ADME, organism-based; details: in vivo, 2 h; outline: as §3
# [11] = tested on: Rattus norvegicus; experiment: Distribution of radioactivity in rat blood 60 min after intravenous administration of iodine labeled compound; assay type: ADME, organism-based; details: in vivo, 1 h
# Outline: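 Male Sprague–Dawley rats (225–300 g) under ketamine received 10 µCi radioligand in 0.2 mL 10% EtOH/0.9% NaCl via tail vein, then a saline flush. Killed by cardiac excision at set times. Organs were excised, weighed and gamma-counted. % dose/g was taken against diluted injectate. Mean ± SE and range, n=4 (5 min) or 5 (30–120 min).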
# [12] = tested on: Rattus norvegicus; experiment: Distribution of radioactivity in rat brain 30 min after intravenous administration of iodine labeled compound; assay type: ADME, organism-based; details: in vivo, 0.5 h
# [13] = tested on: Rattus norvegicus; experiment: Ratio of distribution of radioactivity in rat brain region prefrontal cortex and cerebellum 60 min after intravenous administration of iodine labeled compound in absence of blocker in study 2; assay type: ADME, organism-based; details: in vivo, 1 h
# [14] = tested on: Rattus norvegicus; experiment: Distribution of radioactivity in rat brain region pons 60 min after intravenous administration of iodine labeled compound in presence of RTI-113 blocker in study 1; assay type: ADME, organism-based; details: in vivo, 1 h; outline: as §1
# [15] = tested on: Rattus norvegicus; experiment: Distribution of radioactivity in rat brain region prefrontal cortex 60 min after intravenous administration of iodine labeled compound in absence of blocker in study 2; assay type: ADME, organism-based; details: in vivo, 1 h; outline: as §1
# [16] = tested on: Rattus norvegicus; experiment: Distribution of radioactivity in rat brain region striatum 60 min after intravenous administration of iodine labeled compound in absence of blocker in study 2; assay type: ADME, organism-based; details: in vivo, 1 h
# Outline: (§4)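 Male Sprague–Dawley rats (250–300 g), ketamine-anaesthetised, received [123I]ZIENT (10 μCi) in 0.2 mL 10% ethanol/0.9% NaCl via the tail vein. […] Rats were killed at 60 min with pentobarbital, brain regions dissected and gamma-counted. Values are % dose/g from decay-corrected, background-subtracted counts against the diluted injected dose.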
# [17] = tested on: Rattus norvegicus; experiment: Distribution of radioactivity in rat brain region striatum 60 min after intravenous administration of iodine labeled compound in presence of fluvoxamine blocker in study 1; assay type: ADME, organism-based; details: in vivo, 1 h; outline: as §4
# [18] = tested on: Rattus norvegicus; experiment: Distribution of radioactivity in rat brain 60 min after intravenous administration of iodine labeled compound; assay type: ADME, organism-based; details: in vivo, 1 h
# [19] = tested on: Rattus norvegicus; experiment: Distribution of radioactivity in rat brain cerebellum 120 min after intravenous administration of iodine labeled compound; assay type: ADME, organism-based; details: in vivo, 2 h
# Outline: (§5)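 Male Sprague–Dawley rats (225–300 g) under ketamine received 10 µCi radioligand iv (tail vein) in 10% EtOH/saline. Hypothalamus, prefrontal cortex, striatum, pons and cerebellum were dissected, weighed and gamma-counted. % injected dose/g was taken from decay-corrected counts versus diluted dose. Mean ± SE and range, n=5 (5, 30 min) or 4 (60, 120 min).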
# [20] = tested on: Rattus norvegicus; experiment: Distribution of radioactivity in rat brain hypothalamus 120 min after intravenous administration of iodine labeled compound; assay type: ADME, organism-based; details: in vivo, 2 h; outline: as §5
# [21] = tested on: Rattus norvegicus; experiment: Distribution of radioactivity in rat brain pons 30 min after intravenous administration of iodine labeled compound; assay type: ADME, organism-based; details: in vivo, 0.5 h; outline: as §5
# [22] = tested on: Rattus norvegicus; experiment: Distribution of radioactivity in rat brain pons 60 min after intravenous administration of iodine labeled compound; assay type: ADME, organism-based; details: in vivo, 1 h; outline: as §5
# [23] = tested on: Rattus norvegicus; experiment: Distribution of radioactivity in rat brain prefrontal cortex 60 min after intravenous administration of iodine labeled compound; assay type: ADME, organism-based; details: in vivo, 1 h; outline: as §5
# [24] = tested on: Rattus norvegicus; experiment: Distribution of radioactivity in rat brain region hypothalamus 60 min after intravenous administration of iodine labeled compound in absence of blocker in study 2; assay type: ADME, organism-based; details: in vivo, 1 h; outline: as §1
# [25] = tested on: Rattus norvegicus; experiment: Distribution of radioactivity in rat lung 120 min after intravenous administration of iodine labeled compound; assay type: ADME, organism-based; details: in vivo, 2 h; outline: as §3
# [26] = tested on: Rattus norvegicus; experiment: Distribution of radioactivity in rat lung 5 min after intravenous administration of iodine labeled compound; assay type: ADME, organism-based; details: in vivo; outline: as §3
# [27] = tested on: Rattus norvegicus; experiment: Distribution of radioactivity in rat lung 60 min after intravenous administration of iodine labeled compound; assay type: ADME, organism-based; details: in vivo, 1 h; outline: as §3
# [28] = tested on: Rattus norvegicus; experiment: Distribution of radioactivity in rat spleen 5 min after intravenous administration of iodine labeled compound; assay type: ADME, organism-based; details: in vivo; outline: as §3
# [29] = tested on: Rattus norvegicus; experiment: Distribution of radioactivity in rat testis 5 min after intravenous administration of iodine labeled compound; assay type: ADME, organism-based; details: in vivo; outline: as §3
# [30] = tested on: Rattus norvegicus; experiment: Distribution of radioactivity in rat testis 60 min after intravenous administration of iodine labeled compound; assay type: ADME, organism-based; details: in vivo, 1 h; outline: as §3
# [31] = tested on: Rattus norvegicus; experiment: Distribution of radioactivity in rat thyroid 30 min after intravenous administration of iodine labeled compound; assay type: ADME, organism-based, Thyroid gland; details: in vivo, 0.5 h; outline: as §3
# [32] = tested on: Rattus norvegicus; experiment: Distribution of radioactivity in rat thyroid 60 min after intravenous administration of iodine labeled compound; assay type: ADME, organism-based, Thyroid gland; details: in vivo, 1 h; outline: as §3
# [33] = tested on: Rattus norvegicus; experiment: Ratio of distribution of radioactivity in rat brain hypothalamus and cerebellum 30 min after intravenous administration of iodine labeled compound; assay type: ADME, organism-based; details: in vivo, 0.5 h; outline: as §2
# [34] = tested on: Rattus norvegicus; experiment: Ratio of distribution of radioactivity in rat brain prefrontal cortex and cerebellum 120 min after intravenous administration of iodine labeled compound; assay type: ADME, organism-based; details: in vivo, 2 h; outline: as §2
# [35] = tested on: Rattus norvegicus; experiment: Ratio of distribution of radioactivity in rat brain prefrontal cortex and cerebellum 5 min after intravenous administration of iodine labeled compound; assay type: ADME, organism-based; details: in vivo; outline: as §2
# [36] = tested on: Rattus norvegicus; experiment: Ratio of distribution of radioactivity in rat brain region pons and cerebellum 60 min after intravenous administration of iodine labeled compound in presence of RTI-113 blocker in study 1; assay type: ADME, organism-based; details: in vivo, 1 h
# [37] = tested on: Rattus norvegicus; experiment: Distribution of radioactivity in rat brain hypothalamus 60 min after intravenous administration of iodine labeled compound; assay type: ADME, organism-based; details: in vivo, 1 h; outline: as §5
compound,measurement,setting,value
COC(=O)[C@@H]1C2CCC(C[C@@H]1c1ccc(/C=C\I)cc1)N2 (some centres not stated),Distribution (dose/g),[1],0.25%
same,Distribution (dose/g),[2],0.17%
same,Distribution (dose/g),[3],0.75%
same,Distribution (dose/g),[4],0.66%
same,Distribution (dose/g),[5],0.72%
same,Distribution (dose/g),[6],0.22%
same,Distribution (dose/g),[7],0.49%
same,Distribution (dose/g),[8],1.13%
same,Distribution (dose/g),[9],0.34%
same,Distribution (dose/g),[10],0.23%
same,Distribution (dose/g),[11],0.37%
same,Distribution (dose/g),[12],0.74%
same,Distribution (dose/g),[13],3.89%
same,Distribution (dose/g),[14],0.56%
same,Distribution (dose/g),[15],0.74%
same,Distribution (dose/g),[16],0.63%
same,Distribution (dose/g),[17],0.3%
same,Distribution (dose/g),[18],0.62%
same,Distribution (dose/g),[19],0.12%
same,Distribution (dose/g),[20],0.59%
same,Distribution (dose/g),[21],0.6%
same,Distribution (dose/g),[22],0.59%
same,Distribution (dose/g),[23],0.82%
same,Distribution (dose/g),[24],0.75%
same,Distribution (dose/g),[25],0.76%
same,Distribution (dose/g),[26],4.96%
same,Distribution (dose/g),[27],1.41%
same,Distribution (dose/g),[28],1.81%
same,Distribution (dose/g),[29],0.21%
same,Distribution (dose/g),[30],0.32%
same,Distribution (dose/g),[31],0.49%
same,Distribution (dose/g),[32],0.8%
same,Distribution (dose/g),[33],2.38%
same,Distribution (dose/g),[34],4.08%
same,Distribution (dose/g),[35],1.45%
same,Distribution (dose/g),[36],2.24%
same,Distribution (dose/g),[37],0.77%
